DENV2 CPE rescue: inhibitors of DENV2 cytopathic effect, primary screen, cell-based, plate reader, single concentration; CPE inhibition, % at 9.99 µM; AID 651640, 2012; DENV2-infected cells, cytopathic effect rescue; actives 1.7% (n = 350,000); in the data active = CPE inhibition above about 20%, passing the limit was not always enough; inconclusive = no clear call, values can overlap the other calls; tested in BHK-21 cells;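 note: 0% = median of neutral control wells and 100% = median of positive control wells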
E-sel inducer: E-selectin induction in HUVECs, primary screen, imaging, HUVEC, immunofluorescence imaging, single point; activation, % at 7.58 µM; normalized: neutral wells 0, TNF-alpha wells 100; actives 0.37% (n = 260,000); AID 686992, 2013;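 active = mean E-selectin-positive cell signal at least 10% of the positive control, reached in at least 60% of replicates, without over 20% cell loss; inconclusive = no rule given, readout overlaps actives, possibly toxicity-flagged; inactive = the rest, including those meeting only one limit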
Target sequence (P16581 whole entry, looked up): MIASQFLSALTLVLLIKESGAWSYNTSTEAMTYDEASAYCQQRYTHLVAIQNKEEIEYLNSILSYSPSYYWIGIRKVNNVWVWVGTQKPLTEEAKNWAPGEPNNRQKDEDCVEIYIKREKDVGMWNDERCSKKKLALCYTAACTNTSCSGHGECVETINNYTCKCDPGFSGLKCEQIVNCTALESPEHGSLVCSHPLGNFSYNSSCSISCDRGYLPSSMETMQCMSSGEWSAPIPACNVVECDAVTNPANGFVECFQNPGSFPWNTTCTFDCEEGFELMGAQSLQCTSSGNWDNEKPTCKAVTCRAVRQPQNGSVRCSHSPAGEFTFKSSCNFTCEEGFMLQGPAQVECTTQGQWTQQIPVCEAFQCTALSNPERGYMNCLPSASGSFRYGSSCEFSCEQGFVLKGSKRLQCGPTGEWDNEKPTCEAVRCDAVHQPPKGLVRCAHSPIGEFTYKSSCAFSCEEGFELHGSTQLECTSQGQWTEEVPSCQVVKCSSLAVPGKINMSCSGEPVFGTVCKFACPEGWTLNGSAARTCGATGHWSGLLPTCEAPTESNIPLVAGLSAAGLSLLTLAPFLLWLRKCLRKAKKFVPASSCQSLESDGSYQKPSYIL
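System: HUVEC, human umbilical vein endothelial cells; quantity: 3,000 cells/well; buffer or medium: EGM-2 medium, gelatin-coated wells; dosing: single-point compound dose; detection: immunofluorescence imaging; evaluation: % PE-positive cells; benchmarks: TNF-alpha, DMSO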
SIRT5 inh: SIRT5 desuccinylase inhibitors, primary screen, biochemical, fluorescence imaging, single point, set 5. NAD-dependent protein deacylase sirtuin-5, mitochondrial (Homo sapiens), Q9NXA8. Purified SirT5, succinyl-peptide AMC, trypsin-coupled fluorescence. inhibition, % at 15 µM. actives 1.1% (n = 330,000). AID 652115, 2013; in the data active = inhibition above about 15%; inconclusive = no clear call, values can overlap the other calls
Active calls of the source: *. A selection: hits, their analogues and other compounds. The true share with any hit is near 2.9%.

For COc1ccc(CN2C(=O)NC(=O)/C(=C/c3ccoc3)C2=O)cc1 the results were DENV2 CPE rescue -1, E-sel inducer 5 and SIRT5 inh 21*.
`CN(C)C(=O)Oc1ccc(C(=O)c2ccccc2)cc1` gave SIRT5 inh -5.
For COc1ccc(C#Cc2ccc([C@@H]3[C@H](CO)N4CCCCN(C(=O)Cc5ccccc5)C[C@@H]34)cc2)cc1 the results were DENV2 CPE rescue -24, E-sel inducer 0 and SIRT5 inh -1.
O=S(=O)(NC1CCCCCCC1)OCC(Cl)(Cl)Cl was read as DENV2 CPE rescue 34* and E-sel inducer 0.
CC(C)(C)C(=O)c1cn(CC(=O)NCc2ccco2)c2ccccc12 was read as DENV2 CPE rescue 6, E-sel inducer 3 and SIRT5 inh 17*.
O=C1CNC(c2ccccc2Cl)c2cc(Br)ccc2N1 (stereo not given) was read as DENV2 CPE rescue 3, E-sel inducer 0 and SIRT5 inh 5.
Screening Cc1cccc(CNCCc2c[nH]c3ccccc23)c1 returned DENV2 CPE rescue -4 and SIRT5 inh -4.
Screening COC(=O)[C@@H]1[C@@H](CO)[C@@H]2Cn3c(ccc(-c4ccccc4)c3=O)[C@H]1N2CCc1ccccc1 returned DENV2 CPE rescue 5, E-sel inducer 0 and SIRT5 inh 16*.
`CCS(=O)(=O)N1CCC(C(=O)N2CCC3(CC2)OCCO3)CC1` gave DENV2 CPE rescue -1 and SIRT5 inh -1.
`COc1cc(/C=N/NC(=O)Cn2c([N+](=O)[O-])cnc2C)ccc1OC(=O)N(C)C` gave DENV2 CPE rescue 4 and SIRT5 inh -3.
`COC(=O)[C@H]1[C@H](CO)[C@H]2Cn3c(ccc(C4=CCCCC4)c3=O)[C@@H]1N2CCc1ccccc1` gave DENV2 CPE rescue -12, E-sel inducer 0 and SIRT5 inh -9.
`CCN1C[C@]2(CO)CC[C@H](OC)[C@@]34C2[C@H](OC)[C@@](O)(C13)[C@@]1(O)C[C@H](OC)[C@H]2C[C@@H]4[C@@H]1[C@H]2OC` gave DENV2 CPE rescue 3, E-sel inducer 0 and SIRT5 inh 24*.
`CCc1ccc(N2C(=O)NC(=O)/C(=C\C=C\c3ccco3)C2=O)cc1` gave DENV2 CPE rescue 0, E-sel inducer 0 and SIRT5 inh -1.
`O=S(=O)(c1ccc(Cl)cc1)c1ccc(Cl)cc1` gave DENV2 CPE rescue -9.
Screening O=C1NC(=O)N(Cc2ccc(F)cc2)C(=O)/C1=C\C=C\c1ccco1 returned DENV2 CPE rescue 1, E-sel inducer -6 and SIRT5 inh -1.
CC(C)(C)C(=O)c1cn(Cc2ccccc2)c2ccccc12 was read as DENV2 CPE rescue 1, E-sel inducer 0 and SIRT5 inh -1.
`Cc1ccc(N2C(=O)NC(=O)/C(=C/c3ccoc3)C2=O)cc1` gave DENV2 CPE rescue 6, E-sel inducer 8 and SIRT5 inh 18*.
For CCN1C[C@]2(COC)CC[C@H](OC)[C@@]34C1[C@]1(OCO[C@@]15C[C@H](OC)[C@H]1C[C@@H]3[C@@H]5[C@H]1OC)[C@@H](O)[C@H]24 the results were DENV2 CPE rescue 4, E-sel inducer inconclusive and SIRT5 inh -3.
CCN1CCC(N(C)C2CCCCC2)CC1 was read as DENV2 CPE rescue -3, E-sel inducer 0 and SIRT5 inh 0.
C[C@H]1CNCCN1c1ccc(N2CC[C@H](O)C2)c(C#N)c1 was read as DENV2 CPE rescue 6, E-sel inducer 0 and SIRT5 inh -2.
Cc1ccc(N2C(=O)NC(=O)/C(=C\c3cccn3C(C)(C)C)C2=O)cc1 was read as DENV2 CPE rescue -4 and SIRT5 inh 1.
`C=COCCn1c(C)c(C(C)=O)c2cc(O)ccc21` gave DENV2 CPE rescue 1, E-sel inducer 56* and SIRT5 inh 15.
`O=C1NC(=O)N(Cc2ccccc2)C(=O)/C1=C\c1ccco1` gave DENV2 CPE rescue 3 and SIRT5 inh 25*.
O=S(=O)(NC1CCCC1)OCC(Cl)(Cl)Cl was read as DENV2 CPE rescue 27*.
For CCOC(=O)c1c(C)n(Cc2ccc(F)cc2)c2ccc(O)cc12 the results were DENV2 CPE rescue 3 and SIRT5 inh -2.
CCN1CCC(NCC2CCCCC2)CC1 was read as DENV2 CPE rescue 32*.
`C[C@]12CC[C@H](O)CC1=CCC1C2CC[C@@]2(C)C1CC[C@@H]2OCc1ccccc1` (stereo not given in full) gave DENV2 CPE rescue 0, E-sel inducer -1 and SIRT5 inh 2.
CC1(C)CN(S(=O)(=O)OCC(Cl)(Cl)Cl)C(=O)N1 was read as DENV2 CPE rescue 13, E-sel inducer 0 and SIRT5 inh -5.
`COC(=O)C1=C(c2ccc(F)cc2OCc2ccccc2)C[C@@H]2CC[C@H]1N2C(=O)NCc1cccc(F)c1` gave DENV2 CPE rescue inconclusive and E-sel inducer 0.
Screening Cc1ccc2nc(-c3ccc(CN4CCC(n5c(=O)[nH]c6cc(Cl)ccc65)CC4)cc3)c(-c3ccccc3)nc2c1 returned DENV2 CPE rescue 52*, E-sel inducer 1 and SIRT5 inh 4.
For CC(C)NC(C)Cc1ccc(I)cc1 (stereo not given) the results were DENV2 CPE rescue -1, E-sel inducer 0 and SIRT5 inh -1.
Screening CC(C)(C)n1cc(C(=O)c2ccccc2)cc1-c1ccccc1 returned DENV2 CPE rescue 36*, E-sel inducer 0 and SIRT5 inh -4.
`O=C(Nc1cccc(Cl)c1)OCC#CCN1CCCC1` gave DENV2 CPE rescue 2, E-sel inducer 0 and SIRT5 inh -11.
For COC(=O)[C@@H]1[C@@H](CO)[C@@H]2Cn3c(ccc(-c4cccnc4)c3=O)[C@H]1N2CCc1ccccc1 the results were DENV2 CPE rescue 6, E-sel inducer 0 and SIRT5 inh -3.
Screening COc1ccc2c(c1)C1(C)CCN(C)CC(C1)C2O (stereo not given) returned DENV2 CPE rescue 0, E-sel inducer 0 and SIRT5 inh -4.
`COc1cc(/C=C2/C(=O)NC(=O)N(c3ccc(C)cc3)C2=O)cc(OC)c1OC` gave DENV2 CPE rescue 6 and SIRT5 inh 1.
For O=c1[nH]c2cc(Cl)ccc2n1C1CCN(Cc2ccc(-c3nc4ccccc4nc3-c3ccccc3)cc2)CC1 the results were DENV2 CPE rescue -5 and E-sel inducer 0.
COC(=O)[C@@H]1[C@@H](CO)[C@@H]2Cn3c(ccc(-c4ccncc4)c3=O)[C@H]1N2CCc1ccccc1 was read as DENV2 CPE rescue 107*, E-sel inducer 0 and SIRT5 inh 4.
COc1ccc(CN2C(=O)NC(=O)/C(=C/c3cc(OC)c(OC)c(OC)c3)C2=O)cc1 was read as DENV2 CPE rescue 8, E-sel inducer -1 and SIRT5 inh 0.
Screening O=C(O)c1ccccc1N=Nc1c(O)[nH]c(=O)[nH]c1=O returned DENV2 CPE rescue -2 and SIRT5 inh -1.
`COC(=O)C1=C(c2ccc(F)cc2OCc2ccccc2)C[C@@H]2CC[C@H]1N2C(=O)NCc1ccccc1` gave DENV2 CPE rescue 68* and E-sel inducer 0.
